Assay outcomes deposited in PubChem BioAssay by several laboratories.
S1P4 ag – S1P4 receptor agonists, primary screen, cell-based | activation, % at 4.98 µM | 220,000 compounds, 0.35% hits | Sphingosine 1-phosphate receptor 4 (Homo sapiens), O95977 | S1P4-expressing cell line, agonist reporter assay; in the data active = activation above about 11%
Target sequence (O95977 whole entry, looked up): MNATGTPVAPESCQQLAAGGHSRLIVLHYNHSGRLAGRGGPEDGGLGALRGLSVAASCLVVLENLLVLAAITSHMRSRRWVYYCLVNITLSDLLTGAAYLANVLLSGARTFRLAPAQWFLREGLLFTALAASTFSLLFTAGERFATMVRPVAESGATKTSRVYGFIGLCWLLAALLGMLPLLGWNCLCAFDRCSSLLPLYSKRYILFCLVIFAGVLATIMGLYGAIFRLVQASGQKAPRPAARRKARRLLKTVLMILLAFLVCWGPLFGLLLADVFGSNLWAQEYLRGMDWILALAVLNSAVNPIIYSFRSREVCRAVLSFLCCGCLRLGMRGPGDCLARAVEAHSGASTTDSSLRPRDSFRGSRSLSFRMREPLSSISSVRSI
Lmaj promast – Leishmania major promastigote growth inhibition, primary screen. 200,000 compounds, 9% hits. Leishmania major promastigotes, resazurin fluorescence viability. inhibition, % at 10 µM; in the data active = inhibition above about 50%;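 also: promastigotes grown with compound for 44 hours at 28 °C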
Mdm2 ligase inh – MDM2-luciferase reporter signal enhancers, primary screen, MDM2 E3 ligase inhibitor project, cell-based, luminescence, 1536-well. E3 ubiquitin-protein ligase Mdm2 (Homo sapiens), Q00987. cell-based MDM2 ubiquitination luciferase reporter, 2 h; 0 = plate control, 100 = twice control, blank-subtracted. signal enhancement, % at 5 µM. 210,000 compounds, 0.11% hits;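 active = signal enhancement of 30% or more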;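 also: luminescence tracks abundance of the self-degrading MDM2-luciferase fusion protein; higher signal means inhibition of MDM2 E3 ligase activity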
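Assay system: stable mammalian line carrying autodegrading MDM2–luciferase fusion reporter; Input: 2000 cells in each well; Compound dosing: single-point 5 µM; Schedule: 2 h compound exposure at 37 °C; Signal: SteadyLite luciferase luminescence after 15 min room-temperature reagent incubation; Evaluation: % luminescence enhancement versus blank-corrected plate control mean; Benchmarks: plate controls and plate blanks.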
S1P3 antagonist – S1P3 receptor antagonists, primary screen, cell-based | Sphingosine 1-phosphate receptor 3 (Homo sapiens), Q99500 | CHO S1P3 NFAT-BLA reporter, FRET fluorescence, antagonist mode | inhibition, % at 4.98 µM | 170,000 compounds, 0.27% hits | AID 485, 2006;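 active = inhibition above the plate cutoff, the mean inhibition of test wells on that plate plus 3 SD, cut at about 28% in these data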;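 also: cells challenged with S1P at its EC80 of 0.8 µM; blue over green emission ratio from cleaved BLA substrate after 4 h stimulation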
S1P4 antagonist – S1P4 receptor antagonists, primary screen, cell-based; Sphingosine 1-phosphate receptor 4 (Homo sapiens), O95977; S1P4-expressing cells, antagonist mode, reporter read-out; inhibition, % at 4.98 µM; 220,000 compounds, 0.26% hits; AID 1510, 2009; in the data active = inhibition above about 29%
Each line names hits and unclear results; the compound was inactive in the other large screens. The sample as a whole holds a higher share of hits than the screen did.

O=C(Nc1ccc2snnc2c1)Nc1cccc2ccccc12	Lmaj promast 100 (no result: S1P3 antagonist)
FC(F)(F)c1cccc(CN2CCC(c3cc(-c4cccs4)n[nH]3)CC2)c1	none
CCOc1ccc(OCCOCCOc2c(Cl)cccc2Cl)cc1	Lmaj promast 60 (no result: Mdm2 ligase inh, S1P3 antagonist)
C/C(=N\Nc1ccc([N+](=O)[O-])cc1)c1cccc(N)c1	Lmaj promast 61 (no result: S1P3 antagonist)
CCOC(=O)c1cnc2ccc(OCC)cc2c1NCc1ccccc1OC	Lmaj promast 97
O=C(Oc1cccc2cccnc12)c1cccs1	Lmaj promast 100
CC(C)(C)CC(C)(C)NCC(O)COc1ccc2c(c1)CCC2 (stereo not given)	Lmaj promast 100 (no result: Mdm2 ligase inh, S1P3 antagonist)
COc1ccc(Nc2ncnc3ccccc23)cc1	none (no result: S1P3 antagonist)
O=[N+]([O-])c1cccc2c(N3CCCC3)ccnc12	Lmaj promast 88.0
Cc1sc2nc(C3CC3)nc(SCC(=O)N3CCc4ccccc4C3)c2c1C	none (no result: S1P3 antagonist)
COc1cc(/C=C/c2ccc3cccc([N+](=O)[O-])c3n2)ccc1OCC#N	none
CCc1ccccc1NC(=S)N(CCCN(C)C)Cc1cc2cc3c(cc2[nH]c1=O)OCO3	none
CCCNC(=O)c1c(N)n(-c2ccc3c(c2)OCO3)c2nc3ccccc3nc12	none
CC1C/C(=C/c2ccco2)C(=O)/C(=C/c2ccco2)C1 (stereo not given)	none
Cc1ccccc1OCc1nc2ccccc2c(=O)n1/N=C/c1cn[nH]c1-c1ccccc1	Lmaj promast 100.3
O=C(N/N=C/c1ccc(-c2ccccc2[N+](=O)[O-])o1)[C@H]1C[C@@H]1c1ccccc1	Lmaj promast 90
COc1ccccc1NS(=O)(=O)c1cc(NC(=S)Nc2cc(C)cc(C)c2)ccc1Cl	none (no result: Mdm2 ligase inh)
COc1ccc(CN2CNc3c(c(=O)n(C)c(=O)n3C)C2)cc1	none
C=CCn1c(SCC(=O)N2CC(=O)Nc3ccccc32)nc2scc(-c3cccs3)c2c1=O	Lmaj promast 65.1
CN1CCN(C(=O)CSc2ccc(C(F)(F)F)cc2[N+](=O)[O-])CC1	none
CCOC(=O)c1cc(-c2ccccc2)n(CCC(=O)O)c1C	none (no result: S1P3 antagonist)
COc1ccc(C2CC(c3ccccc3)=NN2C(=O)CN2CCN(Cc3ccccc3)CC2)cc1 (stereo not given)	Lmaj promast 54
CCc1c(O)c(/C(C)=N\O)c(=O)n(-c2ccccc2)c1-c1ccccc1	Lmaj promast 67
COc1cc(NC(=O)COC(=O)/C=C/c2ccc(OC)c(OC)c2)cc(OC)c1	none
COc1ccc(S(=O)(=O)c2c(N)n(Cc3ccco3)c3nc4ccccc4nc23)cc1	Lmaj promast 72
Fc1ccccc1-c1csc(=Nc2cccnc2)n1CCCn1ccnc1	Lmaj promast 75.8
Cc1sc(NC(=O)c2ccco2)nc1-c1ccc2c(c1)CC(C)N2C(=O)C1CC1 (stereo not given)	Lmaj promast 86
CCOC(=O)C1(CC2CC2)CCN(Cc2ccc(C(=O)OC)cc2)CC1	Lmaj promast 92
CC(=O)Nc1cccc(C(=O)/C=C/c2ccc(N(C)C)cc2)c1	none
O=C(/C=C1\NC2(CCCC2)Cc2ccccc21)C(=O)N/N=C/c1ccc(O)c(O)c1	Lmaj promast 62
N=C1C(c2nc3ccccc3c(=O)[nH]2)=C(O)CN1CCc1ccccc1	Lmaj promast 60
CCOC(=O)N1CCC(Nc2c(N3CCN(c4cccc(C(F)(F)F)c4)CC3)c(=O)c2=O)CC1	none (no result: Mdm2 ligase inh)
CCN1C(=O)C2(C(C#N)=C(N)Oc3c2c(C)nn3-c2ccccc2)c2ccccc21 (stereo not given)	Lmaj promast 85.5
CC(C)NC(=O)NC(=O)COC(=O)c1cc[n+]([O-])cc1	none
COc1cc(NC(=O)c2ccc([N+](=O)[O-])o2)ccc1NC(=O)c1cccs1	Lmaj promast 100
CCN(C(=O)CSc1nnc(Nc2ccccc2)s1)C1CCS(=O)(=O)C1 (stereo not given)	Lmaj promast 58
CCOC(=O)c1cc(C(=O)c2ccccc2O)cn2c(=O)c3c(C)c(C)sc3nc12	none
COc1ccc(/C=C/C(=O)Nc2cccc(C(C)=O)c2)cc1	Lmaj promast 85
COCCNC(=O)NC12CC3CC(CC(C3)C1)C2	none
CCCS(=O)(=O)N1CCN(CC2CC=CCC2)CC1 (stereo not given)	Lmaj promast 76 (no result: S1P3 antagonist)
N=c1n(CCO)c2ccccc2n1Cc1ccccc1Cl	none
COc1cc2c(cc1NC(=O)CSc1ccc(C)cc1)oc1ccccc12	none (no result: S1P3 antagonist)
CN(C)c1ccc(/C=C/c2cc[n+]([O-])cc2)cc1	none
O=C1C(=O)N(CCCN2CCOCC2)C(c2ccccn2)/C1=C(\O)c1ccc2c(c1)OCCO2 (stereo not given)	none (no result: S1P4 ag, Lmaj promast, Mdm2 ligase inh, S1P4 antagonist)
CCN1CCN(CC(O)COc2ccc(C)c(C)c2)CC1 (stereo not given)	Lmaj promast 84
COc1ccccc1-c1cc(C(=O)N/N=C/c2ccc(C)s2)c2ccccc2n1	Lmaj promast 83 (no result: S1P3 antagonist)
COC(=O)C1=C(C)N=C2SCCC(=O)N2C1c1ccc(OC(=O)c2ccco2)cc1 (stereo not given)	none (no result: S1P3 antagonist)
Cc1ccc(N=Nc2c(C)[nH]n(C(N)=S)c2=O)cc1C	none
O=C(Nc1ccc(C(=O)OC[C@@H]2CCCN3CCCC[C@H]23)cc1)c1cccc(Br)c1	Lmaj promast 68
CN(CCNC(=O)CN1CCN(Cc2ccccc2Cl)C1=O)Cc1ccccc1	Lmaj promast 59 (no result: S1P3 antagonist)
N#CCc1nnc2n1-c1ccccc1CCC2	none
O=C(COC(=O)C12CC3CC(CC(C3)C1)C2)Nc1ccccc1F	none
O=C(CSc1nnnn1C1CCCCC1)NCCc1ccccc1	none
O=C(Oc1ccccc1)c1cccc2cccnc12	Lmaj promast 94
CCOc1ccc(CN2C(=O)CC(=O)N(S(=O)(=O)c3ccc(OCC)cc3)C2=O)cc1	none (no result: Lmaj promast)
CCC(Sc1nc(N)c(NC(=O)c2ccc(OC)cc2)c(=O)[nH]1)C(=O)O (stereo not given)	none
Cc1onc(-c2ccccc2Cl)c1C(N)=O	none
O=Cc1ccc(OCC(=O)N2CCOCC2)cc1	none
CCn1c(SCC(=O)Nc2cc3oc4ccccc4c3cc2OC)nnc1-c1cccs1	Lmaj promast 65.9
CC(=O)c1ccc(OCC(=O)NCc2ccc(F)cc2)cc1	none
O=C(c1ccccc1NS(=O)(=O)c1cccc(C(F)(F)F)c1)N1CCc2ccccc21	Lmaj promast 66
O=S(=O)(NCCCN1CCOCC1)c1ccc2c(c1)OCCO2	none
O=C1C2C3CCC(C3NCc3ccccc3)C2C(=O)N1Cc1ccccc1 (stereo not given)	Lmaj promast 60 (no result: S1P3 antagonist)
Cc1ccc(-n2c(SCC(N)=O)nnc2-c2ccccn2)cc1C	none
CN(C)c1nc(N(C)C)nc(N(C#N)CN2C(=O)c3ccccc3C2=O)n1	none
